Reference: ChEMBL document CHEMBL4765243, “Discovery of Novel Bromophenol-Thiosemicarbazone Hybrids as Potent Selective Inhibitors of Poly(ADP-ribose) Polymerase-1 (PARP-1) for Use in Cancer” (J Med Chem, 2019)

Tests used:
[1] = target: Poly [ADP-ribose] polymerase 2 (Homo sapiens, UniProt Q9UGN5); assay: Inhibition of human recombinant N-terminal GST-tagged PARP-2 expressed in Baculovirus infected Sf9 cells assessed as reduction in NAD+-dependent ADP ribosylation using histone mixture (H2A and H2B) as substrate in presence of activated DNA incubated for 30 mins by chemiluminescence assay
Poly [ADP-ribose] polymerase 2, sequence (Q9UGN5 whole entry): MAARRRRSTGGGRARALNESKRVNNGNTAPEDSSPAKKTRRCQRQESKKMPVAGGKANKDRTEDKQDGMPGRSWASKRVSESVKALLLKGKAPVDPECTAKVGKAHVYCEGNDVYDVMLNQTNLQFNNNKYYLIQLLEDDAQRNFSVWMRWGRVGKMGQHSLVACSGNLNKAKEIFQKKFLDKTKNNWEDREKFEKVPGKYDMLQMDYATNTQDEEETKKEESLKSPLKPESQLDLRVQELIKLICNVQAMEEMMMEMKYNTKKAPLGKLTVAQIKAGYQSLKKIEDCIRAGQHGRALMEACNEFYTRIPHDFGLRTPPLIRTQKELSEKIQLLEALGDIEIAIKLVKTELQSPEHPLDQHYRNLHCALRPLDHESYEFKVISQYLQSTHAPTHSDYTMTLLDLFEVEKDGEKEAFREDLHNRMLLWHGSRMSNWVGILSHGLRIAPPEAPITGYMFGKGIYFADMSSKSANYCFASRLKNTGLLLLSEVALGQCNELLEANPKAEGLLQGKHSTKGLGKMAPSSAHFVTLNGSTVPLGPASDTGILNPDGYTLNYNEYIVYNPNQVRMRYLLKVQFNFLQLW

[2] = Cytotoxicity against human HL7702 cells assessed as cell growth inhibition at 20 uM incubated for 48 hrs by MTT assay relative to control; format: cell-based; conditions: HL7702 (L02) cells
HepG2 [3] = assay: Antiproliferative activity against human HepG2 cells assessed as cell growth inhibition incubated for 48 hrs by MTT assay; format: functional, cell-based; conditions: HepG2, 48 h
In short: (§1)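 Cells seeded in 96-well plates and exposed to compounds for 48 h; viability read by MTT. Each experiment repeated three times. SK-OV-3 grown in McCOY's 5A, Bel-7402 and HL-7702 in RPMI-1640, HepG2 in DMEM, Caco-2 in MEM.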

Bel-7402 [4] = assay: Antiproliferative activity against human Bel-7402 cells assessed as cell growth inhibition at 20 uM incubated for 48 hrs by MTT assay relative to control; format: functional
Caco-2 [5] = assay: Antiproliferative activity against human Caco-2 cells assessed as cell growth inhibition at 20 uM incubated for 48 hrs by MTT assay relative to control; format: functional
Bel-7402 [6] = assay: Antiproliferative activity against human Bel-7402 cells assessed as cell growth inhibition incubated for 48 hrs by MTT assay; format: functional, cell-based; conditions: Bel-7402, 48 h; in short: as §1
HepG2 [7] = assay: Antiproliferative activity against human HepG2 cells assessed as cell growth inhibition at 20 uM incubated for 48 hrs by MTT assay relative to control; format: functional
[8] = Selectivity index, ratio of IC50 for inhibition of human recombinant N-terminal GST-tagged PARP-2 to IC50 for inhibition of human recombinant GST-tagged PARP-1
Caco-2 [9] = assay: Antiproliferative activity against human Caco-2 cells assessed as cell growth inhibition incubated for 48 hrs by MTT assay; format: functional, cell-based; conditions: Caco-2, 48 h; in short: as §1
[10] = target: T1, Poly [ADP-ribose] polymerase 1 (Homo sapiens, UniProt P09874); conditions: dose 100.0 nM, time 30.0 min
T1 sequence (P09874 whole entry): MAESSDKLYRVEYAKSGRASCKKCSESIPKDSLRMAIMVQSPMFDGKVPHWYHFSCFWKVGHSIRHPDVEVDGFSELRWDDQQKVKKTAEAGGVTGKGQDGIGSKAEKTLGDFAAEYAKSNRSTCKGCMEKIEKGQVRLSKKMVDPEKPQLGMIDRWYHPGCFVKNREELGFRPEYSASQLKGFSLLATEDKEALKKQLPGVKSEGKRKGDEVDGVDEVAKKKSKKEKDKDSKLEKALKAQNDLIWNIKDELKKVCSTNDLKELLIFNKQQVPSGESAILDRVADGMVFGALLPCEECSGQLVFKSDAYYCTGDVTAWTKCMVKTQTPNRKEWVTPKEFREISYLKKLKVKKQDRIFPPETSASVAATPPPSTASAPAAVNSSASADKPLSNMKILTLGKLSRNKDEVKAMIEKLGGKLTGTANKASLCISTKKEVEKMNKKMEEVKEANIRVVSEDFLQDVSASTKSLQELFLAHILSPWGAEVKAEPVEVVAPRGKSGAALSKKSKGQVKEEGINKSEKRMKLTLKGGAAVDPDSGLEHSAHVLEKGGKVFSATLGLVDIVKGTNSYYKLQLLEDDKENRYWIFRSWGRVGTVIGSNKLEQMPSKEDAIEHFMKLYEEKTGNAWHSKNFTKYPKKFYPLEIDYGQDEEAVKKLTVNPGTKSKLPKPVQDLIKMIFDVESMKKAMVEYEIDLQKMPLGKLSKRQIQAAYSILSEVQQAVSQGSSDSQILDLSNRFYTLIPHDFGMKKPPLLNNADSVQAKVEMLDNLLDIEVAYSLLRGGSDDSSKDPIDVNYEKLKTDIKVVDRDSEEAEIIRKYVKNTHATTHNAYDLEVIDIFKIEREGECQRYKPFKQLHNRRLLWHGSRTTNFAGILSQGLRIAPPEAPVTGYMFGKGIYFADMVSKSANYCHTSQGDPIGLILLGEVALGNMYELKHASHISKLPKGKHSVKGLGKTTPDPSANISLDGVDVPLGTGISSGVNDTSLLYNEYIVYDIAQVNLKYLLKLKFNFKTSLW

L02 = assay: Cytotoxicity against human HL7702 cells assessed as cell growth inhibition incubated for 48 hrs by MTT assay; format: cell-based; conditions: L02, 48 h; in short: as §1
SK-OV-3 [11] = assay: Antiproliferative activity against human SK-OV-3 cells assessed as cell growth inhibition at 20 uM incubated for 48 hrs by MTT assay relative to control; format: functional
[12] = target: T1, Poly [ADP-ribose] polymerase 1; assay: Inhibition of human recombinant GST-tagged PARP-1 expressed in Escherichia coli assessed as reduction in NAD+-dependent ADP ribosylation incubated for 30 mins in presence and NAD by resazurin dye based fluorescence analysis
SK-OV-3 [13] = assay: Antiproliferative activity against human SK-OV-3 cells assessed as cell growth inhibition incubated for 48 hrs by MTT assay; format: functional, cell-based; conditions: SK-OV-3, 48 h; in short: as §1
[14] = Toxicity in Balb/c nude mouse xenografted with human SKOV3 cells assessed as change in body weight at 25 mg/kg, po for 21 days and measured every third day; format: organism-based; conditions: in vivo, 504 h, time 21 day
In short: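 Female BALB/c nu/nu mice, 6-8 weeks old, kept under SPF conditions. Each received 5×10^6 SK-OV-3 cells s.c. At 80–120 mm3 tumour volume, mice were split into four groups (n=6). […] Caliper measurement every three days; volume = X × (Y2/2).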

COc1cc(/C=N/NC(=S)NCCCN2CCOCC2)c(Br)c(Br)c1OC
IC50 [1]: > 1 µM | inhibition at 48 h, 20 µM [2]: 51% | IC50 (HepG2 [3]): 26.3 µM | inhibition at 20 µM (Bel-7402 [4]): 89.7% | inhibition at 20 µM (Caco-2 [5]): 45.9% | IC50 (Bel-7402 [6]): 24 µM | inhibition at 20 µM (HepG2 [7]): 40.2% | Ratio IC50 [8]: > 5.37 | IC50 (Caco-2 [9]): 15.9 µM | inhibition [10]: 51.5% | IC50 (L02): 28.9 µM | inhibition at 20 µM (SK-OV-3 [11]): 71.5% | IC50 [12]: 0.186 µM | IC50 (SK-OV-3 [13]): 18.2 µM

CCOC(=O)c1ccc(NC(=S)N/N=C/c2cc(OC)c(OC)c(Br)c2Br)cc1
IC50 [1]: > 1 µM | inhibition at 48 h, 20 µM [2]: 97.7% | IC50 (HepG2 [3]): 10.5 µM | inhibition at 20 µM (Bel-7402 [4]): 71.9% | inhibition at 20 µM (Caco-2 [5]): 76.5% | IC50 (Bel-7402 [6]): 6.89 µM | inhibition at 20 µM (HepG2 [7]): 73% | Ratio IC50 [8]: > 17.2 | IC50 (Caco-2 [9]): 11.3 µM | inhibition [10]: 72.2% | IC50 (L02): 9.96 µM | inhibition at 20 µM (SK-OV-3 [11]): 70% | IC50 [12]: 0.0583 µM | IC50 (SK-OV-3 [13]): 15.6 µM

O=C(c1cc(Cc2n[nH]c(=O)c3ccccc23)ccc1F)N1CCN(C(=O)C2CC2)CC1 [OLAPARIB]
IC50 (HepG2 [3]): 42.4 µM | IC50 (Bel-7402 [6]): 35.5 µM | IC50 (Caco-2 [9]): 65.5 µM | IC50 (L02): 25.8 µM | Activity [14]: Non-Toxic | IC50 (SK-OV-3 [13]): 3.15 µM
